Results on nine compounds are retold here after ChEMBL document CHEMBL5032492, “Aminoalkoxycarbonyloxymethyl Ether Prodrugs with a pH-Triggered Release Mechanism: A Case Study Improving the Solubility, Bioavailability, and Efficacy of Antimalarial 4(1H)-Quinolones with Single Dose Cures” (J Med Chem, 2021).

pEC50: −log10 of the molar value. In brackets after ≈: the same amount, converted by molar mass.

For data set [1], the system named is Plasmodium falciparum. As to the kind of experiment: Antimalarial activity against chloroquine, pyrimethamine, mefloquine and atovaquone- resistant Plasmodium falciparum TM90-C2B infected in human erythrocytes assessed as reduction in parasite growth incubated for 48 hrs followed by addition of [3H]-hypoxanthine and measured after 24 hrs by Topcount liquid scintillation counting method. Format: functional, organism-based. As to conditions: Erythrocyte.

Data set [2] in a line: Aqueous solubility of compound at pH 7.4. Format: physicochemical. Particulars: buffer.
Data set [3] deals with Plasmodium falciparum. Briefly: Antimalarial activity against chloroquine and pyrimethamine resistant Plasmodium falciparum W2 infected in human erythrocytes assessed as reduction in parasite growth incubated for 48 hrs followed by addition of [3H]-hypoxanthine and measured after 24 hrs by Topcount liquid scintillation counting method. Particulars: W2, Erythrocyte. It counts as functional, organism-based.

Data set [4] can be described thus: Aqueous solubility of compound at pH 2.4. Particulars: buffer.
For data set [5], the system named is Plasmodium berghei. Briefly: In vivo antimalarial activity against blood stage Plasmodium berghei transfected with GFP infected in BALB/c mouse assessed as supression of parasitemia at 50 mg/kg, po administered once daily starting from day 3 to 5 post infection and measured at day 6 by Giemsa staining based flow cytometric analysis relative to control. It counts as functional. In a few lines:
(§1)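 Female BALB/c mice, 4–6 weeks old, five per group, were infected intraperitoneally with 2 × 10^6 P. berghei-GFP-infected red cells. Oral doses of 10 or 50 mg/kg in 0.5% aqueous HEC were given once daily on days 3–5 PI; prodrugs were suspended about 1 min before dosing. Parasitemia was measured by flow cytometry and Giemsa smears. Day-6 percent suppression was calculated versus untreated controls, with Welch-corrected t test.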
(Flow cytometry measures light scatter and fluorescence of single cells or particles in a stream.)

The nature of data set [6]: Toxicity in BALB/c mouse infected with blood stage Plasmodium berghei assessed as weight loss at up to at 50 mg/kg, po administered once daily starting from day 3 to 5 post infection and measured on day 6. Format: organism-based. Particulars: in vivo. The essentials: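 P. berghei-infected BALB/c mice were dosed orally once daily on days 3–5 PI in 0.5% aqueous HEC, at doses up to 50 mg/kg. Body weight of treated animals was monitored for loss.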

A short description of data set [7]: AUC (0 to 24 hrs) in BALB/c mouse at 50 mg/kg, po. Format: ADME, organism-based. Also noted: time < 24 hr, route oral, dose 50 mg/kg. As to conditions: in vivo. In a few lines: (§2)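 Single oral dose in mice, formulated in 0.5% aqueous HEC; doses of 3, 10 or 50 mg/kg. The parent 4(1H)-quinolone was quantified in plasma over time after dosing, with a lower limit of quantification of 1 nM. PK parameters were derived from the plasma concentration profiles.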

Data set [8] is described as follows: Clearance in BALB/c mouse at 50 mg/kg, po. It counts as ADME, organism-based. As to conditions: in vivo. The essentials: as §2
In data set [9] the test system is Plasmodium berghei. Briefly: In vivo antimalarial activity against blood stage Plasmodium berghei transfected with GFP infected in BALB/c mouse assessed as supression of parasitemia at 10 mg/kg, po administered once daily starting from day 3 to 5 post infection and measured at day 6 by Giemsa staining based flow cytometric analysis relative to control. It counts as functional. In a few lines:
as §1

The nature of data set [10]: Solubility of the compound in 0.5% hydroxyethylcellulose.
Data set [11] can be described thus: Cmax in BALB/c mouse at 50 mg/kg, po. Format: ADME, organism-based. Also noted: route oral, dose 50 mg/kg. Particulars: in vivo. In a few lines: as §2
Data set [12] can be described thus: Volume of distribution in BALB/c mouse at 50 mg/kg, po. Particulars: in vivo. It counts as ADME, organism-based. The essentials: as §2
Data set [13] is described as follows: Apparent half life in BALB/c mouse at 50 mg/kg, po. Format: ADME, organism-based. As to conditions: in vivo, read-out: t1/2(app) (converted). In a few lines:
as §2

Data set [14] is described as follows: Tmax in BALB/c mouse at 50 mg/kg, po. It counts as ADME, organism-based. Particulars: in vivo. The essentials:
as §2

For data set [15], the system named is Plasmodium berghei. Briefly: In vivo antimalarial activity against blood stage Plasmodium berghei transfected with GFP infected in BALB/c mouse assessed as supression of parasitemia at 0.3 mg/kg, po administered as single dose on 3 days post infection and measured on day 6 by Giemsa staining based flow cytometric analysis relative to control. Format: functional. Particulars: time 3 day. The essentials: (§3)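 Female BALB/c mice, 4–6 weeks old, five per dose group, were infected intraperitoneally with 2 × 10^6 P. berghei-GFP-infected red cells. Each received one oral dose on day 3 PI in 0.5% aqueous HEC; doses ranged 0.01–10 mg/kg. Parasitemia was measured from tail blood by flow cytometry and Giemsa smears. Percent suppression on day 6 PI was calculated versus untreated infected controls, with Welch-corrected unpaired t test.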

Data set [16] concerns Plasmodium berghei. Briefly: In vivo antimalarial activity against blood stage Plasmodium berghei transfected with GFP infected in BALB/c mouse assessed as supression of parasitemia at 3 mg/kg, po administered as single dose on 3 days post infection and measured on day 6 by Giemsa staining based flow cytometric analysis relative to control. It counts as functional. Particulars: time 3 day. In a few lines:
as §3

Data set [17] can be described thus: Toxicity in BALB/c mouse infected with blood stage Plasmodium berghei assessed as death at 1 mg/kg, po administered as single dose starting from day 3 post infection and measured on day 13. Particulars: in vivo, 240 h, time 10 day. Format: organism-based. The essentials:
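Female BALB/c mice (4–6 weeks, about 18 g), five per group, infected intraperitoneally with P. berghei (GFP)-parasitized erythrocytes. Given one oral dose on day 3 PI in 0.5% aqueous HEC, freshly solubilized about 1 min before dosing. Tail-vein parasitemia read by flow cytometry and Giemsa smears every third day through day 30. Untreated animals served as controls.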

In data set [18] the test system is Plasmodium berghei. Briefly: In vivo antimalarial activity against blood stage Plasmodium berghei transfected with GFP infected in BALB/c mouse assessed as supression of parasitemia at 10 mg/kg, po administered as single dose on 3 days post infection and measured on day 6 by Giemsa staining based flow cytometric analysis relative to control. It counts as functional. As to conditions: time 3 day. The essentials: as §3

The nature of data set [19]: AUC (0 to 24 hrs) in BALB/c mouse at 10 mg/kg, po. Format: ADME, organism-based. Also on record: time < 24 hr, route oral, dose 10 mg/kg. Particulars: in vivo. The essentials:
as §2

Data set [20] has as its system Plasmodium berghei. Briefly: In vivo antimalarial activity against blood stage Plasmodium berghei transfected with GFP infected in BALB/c mouse assessed as supression of parasitemia at 0.1 mg/kg, po administered as single dose on 3 days post infection and measured on day 6 by Giemsa staining based flow cytometric analysis relative to control. Format: functional. Particulars: time 3 day. The essentials:
as §3

Data set [21] has as its system Plasmodium berghei. Briefly: In vivo antimalarial activity against blood stage Plasmodium berghei transfected with GFP infected in BALB/c mouse assessed as supression of parasitemia at 1 mg/kg, po administered as single dose on 3 days post infection and measured on day 6 by Giemsa staining based flow cytometric analysis relative to control. It counts as functional. As to conditions: time 3 day. In a few lines:
as §3

Data set [22] relates to Plasmodium berghei. Briefly: In vivo antimalarial activity against blood stage Plasmodium berghei transfected with GFP infected in BALB/c mouse assessed as supression of parasitemia at 0.03 mg/kg, po administered as single dose on 3 days post infection and measured on day 6 by Giemsa staining based flow cytometric analysis relative to control. It counts as functional. As to conditions: time 3 day. In a few lines:
as §3

A short description of data set [23]: Clearance in BALB/c mouse at 10 mg/kg, po. Particulars: in vivo. It counts as ADME, organism-based. In a few lines:
as §2

For data set [24], the system named is Plasmodium berghei. Briefly: In vivo antimalarial activity against blood stage Plasmodium berghei transfected with GFP infected in BALB/c mouse assessed as supression of parasitemia at 0.01 mg/kg, po administered as single dose on 3 days post infection and measured on day 6 by Giemsa staining based flow cytometric analysis relative to control. It counts as functional. As to conditions: time 3 day. The essentials: as §3

Data set [25] deals with Plasmodium berghei. As to the kind of experiment: In vivo antimalarial activity against blood stage Plasmodium berghei transfected with GFP infected in BALB/c mouse assessed as supression of parasitemia at 1 mg/kg, po administered as single dose on 3 days post infection and measured on day 13 by Giemsa staining based flow cytometric analysis relative to control. It counts as functional. Particulars: time 10 day. In a few lines:
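Female BALB/c mice, five per group, were infected with P. berghei-GFP-infected erythrocytes intraperitoneally. Each received a single oral dose of 1 mg/kg in 0.5% aqueous HEC on day 3 PI. Tail-blood parasitemia was followed by flow cytometry and Giemsa smears at 3-day intervals through day 30. Suppression on day 13 PI was calculated relative to untreated infected controls.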

Data set [26] in a line: Clearance in BALB/c mouse at 3 mg/kg, po. Format: ADME, organism-based. Particulars: in vivo. In a few lines:
as §2

Data set [27] can be described thus: AUC (0 to 24 hrs) in BALB/c mouse at 3 mg/kg, po. It counts as ADME, organism-based. Also noted: time < 24 hr, route oral, dose 3 mg/kg. Particulars: in vivo. The essentials:
as §2

Data set [28] relates to Plasmodium berghei. As to the kind of experiment: In vivo antimalarial activity against blood stage Plasmodium berghei transfected with GFP infected in BALB/c mouse assessed as supression of parasitemia at 10 mg/kg, po administered thrice daily started from 3 days post infection and measured on day 6 by Giemsa staining based flow cytometric analysis relative to control. Format: functional. As to conditions: time 3 day.

One may read the pEC50 as the EC50 on a negative log10 scale, so that one unit is a factor of ten. Usually solubility stands for how much of the substance goes into solution per volume. In the case of `CCOC(=O)Oc1c(-c2ccccc2C)c(C)nc2cc(OC)c(Cl)cc12`, the negative-log EC50 (pEC50) in the data set with Plasmodium falciparum [1] is 6.90; in the data set with Plasmodium falciparum [3], 6.77. Also, the solubility in [2] is less than 1 µM.

As usually defined, the AUC is concentration integrated over time. In data set [4], `COc1cc2[nH]c(C)c(-c3ccc(C(F)(F)F)cc3)c(=O)c2cc1Cl` showed a solubility of less than 1 µM. Besides, the Activity is 10% in the data set with Plasmodium berghei [5], “Non-Toxic” in data set [6] and 11% in the data set on Plasmodium berghei [9]. The compound further returned an AUC in data set [7] of 222 µmol·min/L. This compound also showed a clearance in data set [8] of 610 mL/min/kg.

Consider `COc1cc2nc(C)c(-c3ccccc3C)c(OC(=O)N3CCCC3)c2cc1Cl`, for which the pEC50 is less than 5.45 with Plasmodium falciparum [1] and less than 5.64 in the data set with Plasmodium falciparum [3].

In the case of `COc1cc2[nH]c(C)c(-c3ccccc3C)c(=O)c2cc1Cl`, the values for the pEC50 in the data set with Plasmodium falciparum [1] and in the data set on Plasmodium falciparum [3] were 7.42 and 7.66, respectively. The same compound had a solubility in data set [4] of 6.9 µM (≈ 2.17 µg/mL). For the same compound, the Activity in the data set with Plasmodium berghei [5] is 28%; in data set [6], “Non-Toxic”; with Plasmodium berghei [9] it was 29%.

For the compound `CCCSc1ccc2nc(NC(=O)OC)[nH]c2c1` [ALBENDAZOLE], the solubility in [4] came out at 100 µM (≈ 26.5 µg/mL); in data set [2], 6.1 µM (≈ 1.62 µg/mL).

The term Cmax denotes the peak of the concentration-time curve. What is called Tmax is the time from dosing to the highest level. As for `CNCCOC(=O)OCOc1c(-c2ccc(C(F)(F)F)cc2)c(C)nc2cc(OC)c(Cl)cc12.Cl`, the values for the Activity in the data set on Plasmodium berghei [5] and in the data set with Plasmodium berghei [9] were 96% and 75%, respectively. Also, the solubility in [10] is greater than 5600 µM. The peak level in [11] (Cmax) was 12 µM. In data set [7], this compound registered an exposure (AUC) of 8031 µmol·min/L. The same compound had a Vd in data set [12] of 7.8 L/kg. The half-life in [13] was 7.7 h. For the same compound, in data set [14], the Tmax is 4 h. This compound also displayed a clearance in [8] of 11.6 mL/min/kg.

`CCN(CC)C(=O)Oc1c(-c2ccccc2C)c(C)nc2cc(OC)c(Cl)cc12`: the negative-log EC50 (pEC50) was less than 5.45 in the data set with Plasmodium falciparum [1] and less than 5.64 in the data set on Plasmodium falciparum [3]. Moreover, the solubility in [2] is less than 1 µM.

`CNCCCOC(=O)OCOc1c(-c2ccc(Oc3ccc(OC(F)(F)F)cc3)cc2F)c(C)nc2cc(OC)c(Cl)cc12.Cl`: the Activity in the data set on Plasmodium berghei [15] was 57%; in the data set with Plasmodium berghei [16], greater than 99%; in data set [17] it was “Non-Toxic”; in the data set on Plasmodium berghei [18] it was greater than 99%; in the data set with Plasmodium berghei [20], less than 1%; with Plasmodium berghei [21] it was 97%. The values for the Activity in the data set with Plasmodium berghei [22], with Plasmodium berghei [24] and in the data set with Plasmodium berghei [25] were less than 1%, less than 1% and 90%, respectively. The compound further showed a solubility in data set [10] greater than 5500 µM. Further, the area under the curve (AUC) in [19] was determined as 10269 µmol·min/L; in data set [27], 4818 µmol·min/L. Further, the clearance in data set [23] amounted to 1.4 mL/min/kg; in data set [26], 0.9 mL/min/kg.

Regarding `CCN(CC)Cc1cc(Nc2ccnc3cc(Cl)ccc23)ccc1O` [AMODIAQUINE], the Activity with Plasmodium berghei [28] and with Plasmodium berghei [9] was greater than 99% in each case.
